Laboratory results taken from ChEMBL document CHEMBL4613280, “Development of Pyrazolo[3,4-d]pyrimidine Kinase Inhibitors as Potential Clinical Candidates for Glioblastoma Multiforme” (ACS Med Chem Lett, 2020).
Active and inactive are the calls of the source. No cut-off for these calls is given here.

Key:
[1] = Cytotoxicity against human GIN8 cells derived from invasive region of GBM patient assessed as reduction in cell viability measured after 48 hrs by Prestoblue assay; format: functional, cell-based
Summary of the method: (§1)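 Compounds diluted in DMEM containing 10% FBS and applied for 48 h. Viability read by PrestoBlue. IC50 calculated from three independent experiments, mean ± SE. Two-way ANOVA with Dunnett's multiple comparisons test.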

[2] = Cytotoxicity against human GIN28 cells derived from invasive region of GBM patient assessed as reduction in cell viability measured after 48 hrs by Prestoblue assay; format: functional, cell-based; summary of the method: as §1
[3] = Additive cytotoxicity against human GIN8 cells assessed as combination index measured after 48 hrs in presence of N-(3-bromophenyl)-1-(2-chloro-2-phenylethyl)6(2morpholinoethylsulfanyl)pyrazolo[3,4-d]pyrimidin-4-amine by Chou-Talalay assay; format: functional
Summary of the method: (§2)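 Each drug pair dosed at a 1:1 molar ratio on the GBM lines and incubated 48 h. CI computed from three independent IC50 experiments (n = 3), reported as mean ± SD.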

[4] = Antagonistic cytotoxicity against human GIN8 cells assessed as combination index measured after 48 hrs in presence of 3-(4-chlorophenyl)-1-(2-chloro-2-phenylethyl)pyrazolo[3,4-d]pyrimidin-4-amine by Chou-Talalay assay; format: functional; summary of the method: as §2
[5] = species on record: Homo sapiens; experiment: Induction of apoptosis in human GCE28 cells assessed as increase in caspase 3/7 activation at 12.5 uM measured after 48 hrs by CellEvent caspase 3/7 probe based fluorescence analysis; format: functional, cell-based
Summary of the method: (§3)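 Cells exposed 48 h to compounds diluted in 10% FBS DMEM. Activated caspase-3/7 detected with the CellEvent probe. Staurosporine 10.0 μM served as reference inducer. Mean ± SEM (n = 3). Two-way ANOVA with Dunnett's test.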

[6] = molecular target: Serine/threonine-protein kinase Sgk1 (Homo sapiens, UniProt O00141, S422D); experiment: Inhibition of human N-terminal His6-tagged N-truncated human SGK1 harboring S422D mutant expressed in Sf21 cells using Sgktide-peptide as substrate in presence of [gamma-32P]ATP by scintillation counting method
Serine/threonine-protein kinase Sgk1, sequence (O00141 whole entry S422D, the tested form may be a part): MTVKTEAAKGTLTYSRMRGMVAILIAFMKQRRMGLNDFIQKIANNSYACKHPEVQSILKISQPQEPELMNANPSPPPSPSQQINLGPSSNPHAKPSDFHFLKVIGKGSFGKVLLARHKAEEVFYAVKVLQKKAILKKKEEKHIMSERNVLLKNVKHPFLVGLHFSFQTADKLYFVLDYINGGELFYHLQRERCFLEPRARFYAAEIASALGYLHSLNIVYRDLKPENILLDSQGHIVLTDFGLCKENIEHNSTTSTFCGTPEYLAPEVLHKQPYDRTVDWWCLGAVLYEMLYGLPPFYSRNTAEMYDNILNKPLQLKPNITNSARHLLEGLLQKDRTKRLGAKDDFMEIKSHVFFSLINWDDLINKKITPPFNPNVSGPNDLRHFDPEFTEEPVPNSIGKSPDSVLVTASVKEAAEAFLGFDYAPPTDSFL

[7] = species on record: Homo sapiens; experiment: Induction of apoptosis in human GIN8 cells assessed as increase in caspase 3/7 activation at 12.5 uM measured after 48 hrs by CellEvent caspase 3/7 probe based fluorescence analysis; format: functional, cell-based; summary of the method: as §3
[8] = species on record: Homo sapiens; experiment: Induction of apoptosis in human GIN28 cells assessed as increase in caspase 3/7 activation at 12.5 uM measured after 48 hrs by CellEvent caspase 3/7 probe based fluorescence analysis; format: functional, cell-based; summary of the method: as §3
[9] = Synergistic cytotoxicity against human GIN28 cells assessed as combination index measured after 48 hrs in presence of 3-(4-chlorophenyl)-1-(2-chloro-2-phenylethyl)pyrazolo[3,4-d]pyrimidin-4-amine by Chou-Talalay assay; format: functional; summary of the method: as §2
[10] = Cytotoxicity against human GCE28 cells derived from central tumor core of GBM patient assessed as reduction in cell viability measured after 48 hrs by Prestoblue assay; format: functional, cell-based; summary of the method: as §1
[11] = Additive cytotoxicity against human GIN28 cells assessed as combination index measured after 48 hrs in presence of N-(3-bromophenyl)-1-(2-chloro-2-phenylethyl)6(2morpholinoethylsulfanyl)pyrazolo[3,4-d]pyrimidin-4-amine by Chou-Talalay assay; format: functional; summary of the method: as §2
[12] = Synergistic cytotoxicity against human GCE28 cells assessed as combination index measured after 48 hrs in presence of 3-(4-chlorophenyl)-1-(2-chloro-2-phenylethyl)pyrazolo[3,4-d]pyrimidin-4-amine by Chou-Talalay assay; format: functional; summary of the method: as §2
[13] = Additive cytotoxicity against human GCE28 cells assessed as combination index measured after 48 hrs in presence of N-(3-bromophenyl)-1-(2-chloro-2-phenylethyl)6(2morpholinoethylsulfanyl)pyrazolo[3,4-d]pyrimidin-4-amine by Chou-Talalay assay; format: functional; summary of the method: as §2
[14] = species on record: Homo sapiens; experiment: Induction of apoptosis in human GIN28 cells assessed as increase in caspase 3/7 activation at 10 uM measured after 48 hrs by CellEvent caspase 3/7 probe based fluorescence analysis; format: functional, cell-based
Summary of the method: (§4)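 Patient-derived GBM cells were exposed to compound diluted in DMEM containing 10% FBS for 48 h. Activated effector caspases-3/7 were then detected with the CellEvent caspase-3/7 fluorescent probe. Data are mean ± SEM of n = 3. Significance was tested by two-way ANOVA with Dunnett's multiple comparisons test.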

[15] = species on record: Homo sapiens; experiment: Induction of apoptosis in human GIN8 cells assessed as increase in caspase 3/7 activation at 10 uM measured after 48 hrs by CellEvent caspase 3/7 probe based fluorescence analysis; format: functional, cell-based; summary of the method: as §4
[16] = species on record: Homo sapiens; experiment: Induction of apoptosis in human GCE28 cells assessed as increase in caspase 3/7 activation at 10 uM measured after 48 hrs by CellEvent caspase 3/7 probe based fluorecence analysis; format: functional, cell-based; summary of the method: as §4

Row | Structure (SMILES) | IC50 [1] | IC50 [2] | CI [3] | CI [4] | Activity [5] | Ki [6] | Activity [7] | Activity [8] | CI [9] | IC50 [10] | CI [11] | CI [12] | CI [13] | Activity [14] | Activity [15] | Activity [16]
1 | OCCNc1nc(NCCc2ccccc2)c2cnn(/C=C/c3ccccc3)c2n1 | 10.5 µM | 14.4 µM | 0.99 | 1.13 | Active | 0.6 µM | Active | inactive | 0.57 | 10.7 µM | 0.9 | 0.46 | 0.97 | – | – | –
2 | CN[C@@H]1C[C@H]2O[C@@](C)([C@@H]1OC)n1c3ccccc3c3c4c(c5c6ccccc6n2c5c31)C(=O)NC4 | – | – | – | – | – | – | – | – | – | – | – | – | – | Active | Active | Active
